Experimental data as given in ChEMBL document CHEMBL1134439, “Radioiodinated styrylbenzenes and thioflavins as probes for amyloid aggregates” (J Med Chem, 2001).
pKi: −log10 of the molar value.

Columns and labels:
[1] = molecular target: T1, Amyloid-beta precursor protein (Homo sapiens, UniProt P05067); assay: Inhibition constant for aggregates of amyloid beta compared to [125I]IMSB
In short: (§1)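 Aβ(1-40) or Aβ(1-42) aggregated at 0.5 or 0.25 mg/mL respectively in pH 7.4 buffer (10 mM sodium phosphate, 1 mM EDTA), 37 °C, 36-42 h with shaking. Competition against ¹²⁵I radioligand with fibrils 10-50 nM (final), 10% EtOH, 1 mL. Incubation 3 h room temperature. Bound ligand collected by GF/B filtration, γ-counted. Ki by nonlinear regression. Mean ± SEM, three experiments in duplicate.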

Mus musculus [2] = assay: Biodistribution was measured in mice heart 6 hours after intravenous injection of [125I]-labeled styrylbenzene.; type: ADME, organism-based; settings: in vivo
In short: (§2)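 ICR mice (2-3 months old, 20-30 g) under ether anesthesia received 5-10 µCi ¹²⁵I tracer in 0.15 mL saline by tail-vein injection. Animals were killed by cardiac excision at set times post-injection. Organs were removed, weighed and γ-counted. Values are % dose per organ against diluted injectate aliquots, taking blood and muscle as 7% and 40% of body weight. Mean of 3-4 mice ± SD.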

Mus musculus [3] = assay: Biodistribution was measured in mice heart 60 minutes after intravenous injection of [125I]-labeled styrylbenzene.; type: ADME, organism-based; settings: in vivo, 1 h; in short: as §2
Mus musculus [4] = assay: Biodistribution was measured in mice kidney 2 minutes after intravenous injection of [125I]-labeled styrylbenzene.; type: ADME, organism-based; settings: in vivo; in short: as §2
Mus musculus [5] = assay: Biodistribution was measured in mice kidney 24 hours after intravenous injection of [125I]-labeled styrylbenzene.; type: ADME, organism-based; settings: in vivo; in short: as §2
Mus musculus [6] = assay: Biodistribution was measured in mice kidney 30 minutes after intravenous injection of [125I]-labeled styrylbenzene.; type: ADME, organism-based; settings: in vivo, 0.5 h; in short: as §2
Mus musculus [7] = assay: Biodistribution was measured in mice kidney 6 hours after intravenous injection of [125I]-labeled styrylbenzene.; type: ADME, organism-based; settings: in vivo; in short: as §2
Mus musculus [8] = assay: Biodistribution was measured in mice kidney 60 minutes after intravenous injection of [125I]-labeled styrylbenzene.; type: ADME, organism-based; settings: in vivo, 1 h; in short: as §2
Mus musculus [9] = assay: Biodistribution was measured in mice liver 2 minutes after intravenous injection of [125I]-labeled styrylbenzene.; type: ADME, organism-based; settings: in vivo; in short: as §2
Mus musculus [10] = assay: Biodistribution was measured in mice liver 24 hours after intravenous injection of [125I]-labeled styrylbenzene.; type: ADME, organism-based; settings: in vivo; in short: as §2
Mus musculus [11] = assay: Biodistribution was measured in mice liver 30 minutes after intravenous injection of [125I]-labeled styrylbenzene.; type: ADME, organism-based; settings: in vivo, 0.5 h; in short: as §2
Mus musculus [12] = assay: Biodistribution was measured in mice liver 60 minutes after intravenous injection of [125I]-labeled styrylbenzene.; type: ADME, organism-based; settings: in vivo, 1 h; in short: as §2
Mus musculus [13] = assay: Biodistribution was measured in mice muscle 30 minutes after intravenous injection of [125I]-labeled styrylbenzene.; type: ADME, organism-based, Muscle tissue; settings: in vivo, 0.5 h; in short: as §2
Mus musculus [14] = assay: Biodistribution was measured in mice muscle 6 hours after intravenous injection of [125I]-labeled styrylbenzene.; type: ADME, organism-based, Muscle tissue; settings: in vivo; in short: as §2
Mus musculus [15] = assay: Biodistribution was measured in mice muscle 60 minutes after intravenous injection of [125I]-labeled styrylbenzene.; type: ADME, organism-based, Muscle tissue; settings: in vivo, 1 h; in short: as §2
Mus musculus [16] = assay: Biodistribution was measured in mice skin 2 minutes after intravenous injection of [125I]-labeled styrylbenzene.; type: ADME, organism-based, Zone of skin; settings: in vivo; in short: as §2
Mus musculus [17] = assay: Biodistribution was measured in mice skin 24 hours after intravenous injection of [125I]-labeled styrylbenzene.; type: ADME, organism-based, Zone of skin; settings: in vivo; in short: as §2
Mus musculus [18] = assay: Biodistribution was measured in mice skin 30 minutes after intravenous injection of [125I]-labeled styrylbenzene.; type: ADME, organism-based, Zone of skin; settings: in vivo, 0.5 h; in short: as §2
Mus musculus [19] = assay: Biodistribution was measured in mice skin 6 hours after intravenous injection of [125I]-labeled styrylbenzene.; type: ADME, organism-based, Zone of skin; settings: in vivo; in short: as §2
Mus musculus [20] = assay: Biodistribution was measured in mice skin 60 minutes after intravenous injection of [125I]-labeled styrylbenzene.; type: ADME, organism-based, Zone of skin; settings: in vivo, 1 h; in short: as §2
Mus musculus [21] = assay: Biodistribution was measured in mice spleen 2 minutes after intravenous injection of [125I]-labeled styrylbenzene.; type: ADME, organism-based; settings: in vivo; in short: as §2
Mus musculus [22] = assay: Biodistribution was measured in mice spleen 24 hours after intravenous injection of [125I]-labeled styrylbenzene.; type: ADME, organism-based; settings: in vivo
Mus musculus [23] = assay: Biodistribution was measured in mice spleen 30 minutes after intravenous injection of [125I]-labeled styrylbenzene.; type: ADME, organism-based; settings: in vivo, 0.5 h
In short: (§3)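 ICR mice (2-3 months old, 20-30 g) under ether anesthesia; 0.15 mL saline containing 5-10 µCi ¹²⁵I tracer injected into tail vein. Sacrifice by cardiac excision at set times; organs removed, weighed, γ-counted. Expressed as % dose per organ versus diluted aliquots of injectate. Mean of three or four mice ± SD.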

Mus musculus [24] = assay: Biodistribution was measured in mice spleen 60 minutes after intravenous injection of [125I]-labeled styrylbenzene.; type: ADME, organism-based; settings: in vivo, 1 h; in short: as §3
Mus musculus [25] = assay: Biodistribution was measured in mice blood 2 minutes after intravenous injection of [125I]-labeled styrylbenzene.; type: ADME, organism-based; settings: in vivo; in short: as §2
Mus musculus [26] = assay: Biodistribution was measured in mice blood 24 hours after intravenous injection of [125I]-labeled styrylbenzene.; type: ADME, organism-based; settings: in vivo; in short: as §2
Mus musculus [27] = assay: Biodistribution was measured in mice blood 30 minutes after intravenous injection of [125I]-labeled styrylbenzene.; type: ADME, organism-based; settings: in vivo, 0.5 h; in short: as §2
Mus musculus [28] = assay: Biodistribution was measured in mice lung 2 minutes after intravenous injection of [125I]-labeled styrylbenzene.; type: ADME, organism-based; settings: in vivo; in short: as §2
Mus musculus [29] = assay: Biodistribution was measured in mice lung 24 hours after intravenous injection of [125I]-labeled styrylbenzene.; type: ADME, organism-based; settings: in vivo, in the assay text read “thioflavin” for “styrylbenzene”; in short: as §2
Mus musculus [30] = assay: Biodistribution was measured in mice lung 30 minutes after intravenous injection of [125I]-labeled styrylbenzene.; type: ADME, organism-based; settings: in vivo, 0.5 h; in short: as §2
Mus musculus [31] = assay: Biodistribution was measured in mice lung 6 hours after intravenous injection of [125I]-labeled styrylbenzene.; type: ADME, organism-based; settings: in vivo, in the assay text read “thioflavin” for “styrylbenzene”; in short: as §2
Mus musculus [32] = assay: Biodistribution was measured in mice lung 60 minutes after intravenous injection of [125I]-labeled styrylbenzene.; type: ADME, organism-based; settings: in vivo, 1 h; in short: as §2
Mus musculus [33] = assay: Biodistribution was measured in mice muscle 2 minutes after intravenous injection of [125I]-labeled styrylbenzene.; type: ADME, organism-based, Muscle tissue; settings: in vivo, in the assay text read “thioflavin” for “styrylbenzene”; in short: as §2
Mus musculus [34] = assay: Biodistribution was measured in mice muscle 24 hours after intravenous injection of [125I]-labeled styrylbenzene.; type: ADME, organism-based, Muscle tissue; settings: in vivo; in short: as §2
Mus musculus [35] = assay: Biodistribution was measured in mice brain 6 hours after intravenous injection of [125I]-labeled styrylbenzene; type: ADME, organism-based; settings: in vivo; in short: as §2
Mus musculus [36] = assay: Biodistribution was measured in mice brain 60 minutes after intravenous injection of [125I]-labeled styrylbenzene; type: ADME, organism-based; settings: in vivo, 1 h; in short: as §2
Mus musculus [37] = assay: Biodistribution was measured in mice heart 2 minutes after intravenous injection of [125I]-labeled styrylbenzene.; type: ADME, organism-based; settings: in vivo; in short: as §2
Mus musculus [38] = assay: Biodistribution was measured in mice heart 24 hours after intravenous injection of [125I]-labeled styrylbenzene.; type: ADME, organism-based; settings: in vivo; in short: as §2
Mus musculus [39] = assay: Biodistribution was measured in mice heart 30 minutes after intravenous injection of [125I]-labeled styrylbenzene.; type: ADME, organism-based; settings: in vivo, 0.5 h; in short: as §2
Mus musculus [40] = assay: Biodistribution was measured in mice blood 6 hours after intravenous injection of [125I]-labeled styrylbenzene.; type: ADME, organism-based; settings: in vivo; in short: as §2
Mus musculus [41] = assay: Biodistribution was measured in mice blood 60 minutes after intravenous injection of [125I]-labeled styrylbenzene.; type: ADME, organism-based; settings: in vivo, 1 h; in short: as §2
Mus musculus [42] = assay: Biodistribution was measured in mice brain 2 minutes after intravenous injection of [125I]-labeled styrylbenzene; type: ADME, organism-based; settings: in vivo, in the assay text read “thioflavin” for “styrylbenzene”; in short: as §2
Mus musculus [43] = assay: Biodistribution was measured in mice brain 24 hours after intravenous injection of [125I]-labeled styrylbenzene; type: ADME, organism-based; settings: in vivo, in the assay text read “thioflavin” for “styrylbenzene”; in short: as §2
Mus musculus [44] = assay: Biodistribution was measured in mice brain 30 minutes after intravenous injection of [125I]-labeled styrylbenzene; type: ADME, organism-based; settings: in vivo, 0.5 h; in short: as §2
Mus musculus [45] = assay: Biodistribution was measured in mice liver 6 hours after intravenous injection of [125I]-labeled styrylbenzene.; type: ADME, organism-based; settings: in vivo, in the assay text read “thioflavin” for “styrylbenzene”; in short: as §2
Mus musculus [46] = assay: Biodistribution was measured in mice spleen 6 hours after intravenous injection of [125I]-labeled thioflavin.; settings: in vivo
[47] = molecular target: T1, Amyloid-beta precursor protein; assay: Inhibition constant of compound on ligand binding to aggregates of Amyloid beta was measured by comparing with [125I]TZDM
In short: (§4)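 Aβ(1-40) or Aβ(1-42) peptide pre-aggregated at 0.5 or 0.25 mg/mL respectively in pH 7.4 buffer (10 mM sodium phosphate, 1 mM EDTA), 37 °C for 36-42 h with shaking. Fibrils (10-50 nM final) incubated with ¹²⁵I radioligand in 10% EtOH, 3 h at room temperature. Bound ligand separated by GF/B filtration and γ-counted. Ki from nonlinear regression. Three independent experiments, each in duplicate, mean ± SEM.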

[48] = molecular target: T1, Amyloid-beta precursor protein; assay: Inhibition constant of compound on ligand binding to aggregates of Amyloid beta was measured by comparing with [125I]IMSB; in short: as §4
[49] = molecular target: T1, Amyloid-beta precursor protein; assay: Inhibition constant for amyloid beta compared to [125I]TZDM; in short: as §1

T1 sequence (P05067 whole entry): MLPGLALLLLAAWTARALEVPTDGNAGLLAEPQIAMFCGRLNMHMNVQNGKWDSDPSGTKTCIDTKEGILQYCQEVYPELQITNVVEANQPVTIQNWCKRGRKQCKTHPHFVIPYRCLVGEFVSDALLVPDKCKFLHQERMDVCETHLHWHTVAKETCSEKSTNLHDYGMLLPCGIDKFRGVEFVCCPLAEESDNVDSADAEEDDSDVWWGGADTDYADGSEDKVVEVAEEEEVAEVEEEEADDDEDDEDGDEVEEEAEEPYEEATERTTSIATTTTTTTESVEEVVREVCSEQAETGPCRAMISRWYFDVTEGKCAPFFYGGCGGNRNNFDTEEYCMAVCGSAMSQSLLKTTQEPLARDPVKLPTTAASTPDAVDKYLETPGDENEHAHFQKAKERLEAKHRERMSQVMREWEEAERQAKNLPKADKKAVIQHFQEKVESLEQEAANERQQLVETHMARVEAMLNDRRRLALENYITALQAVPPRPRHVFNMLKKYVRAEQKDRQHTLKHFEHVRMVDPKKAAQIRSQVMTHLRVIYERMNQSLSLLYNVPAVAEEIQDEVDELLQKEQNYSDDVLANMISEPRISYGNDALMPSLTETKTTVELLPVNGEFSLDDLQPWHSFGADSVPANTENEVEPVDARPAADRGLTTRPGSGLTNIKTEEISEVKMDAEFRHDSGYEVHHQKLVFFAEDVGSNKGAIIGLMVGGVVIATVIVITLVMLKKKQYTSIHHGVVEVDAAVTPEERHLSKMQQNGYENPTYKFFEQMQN

CN(C)c1ccc(-c2nc3ccc(Br)cc3s2)cc1
pKi [1]: < 5.52

CN1CCN(c2ccc(-c3nc4ccc(Br)cc4s3)cc2)CC1
pKi [1]: < 5.62

CN1CCN(c2ccc(-c3nc4ccc(I)cc4s3)cc2)CC1
Dose/organ (Mus musculus [2]): 0.22%
Dose/organ (Mus musculus [3]): 0.66%
Dose/organ (Mus musculus [4]): 6.46%
Dose/organ (Mus musculus [5]): 1.15%
Dose/organ (Mus musculus [6]): 8.06%
Dose/organ (Mus musculus [7]): 3.62%
Dose/organ (Mus musculus [8]): 7.99%
Dose/organ (Mus musculus [9]): 28.84%
Dose/organ (Mus musculus [10]): 3.05%
Dose/organ (Mus musculus [11]): 21.22%
Dose/organ (Mus musculus [12]): 17.2%
Dose/organ (Mus musculus [13]): 18.82%
Dose/organ (Mus musculus [14]): 6.65%
Dose/organ (Mus musculus [15]): 19.46%
Dose/organ (Mus musculus [16]): 4.06%
Dose/organ (Mus musculus [17]): 1.64%
Dose/organ (Mus musculus [18]): 6.07%
Dose/organ (Mus musculus [19]): 3.17%
Dose/organ (Mus musculus [20]): 5.63%
Dose/organ (Mus musculus [21]): 0.89%
Dose/organ (Mus musculus [22]): 0.08%
Dose/organ (Mus musculus [23]): 0.87%
Dose/organ (Mus musculus [24]): 0.6%
Dose/organ (Mus musculus [25]): 8.02%
Dose/organ (Mus musculus [26]): 0.41%
Dose/organ (Mus musculus [27]): 5.15%
Dose/organ (Mus musculus [28]): 12.8%
Dose/organ (Mus musculus [29]): 0.44%
Dose/organ (Mus musculus [30]): 4.14%
Dose/organ (Mus musculus [31]): 1.15%
Dose/organ (Mus musculus [32]): 3.38%
Dose/organ (Mus musculus [33]): 13.24%
Dose/organ (Mus musculus [34]): 2.44%
Dose/organ (Mus musculus [35]): 1.08%
Dose/organ (Mus musculus [36]): 1.89%
Dose/organ (Mus musculus [37]): 2.19%
Dose/organ (Mus musculus [38]): 0.08%
Dose/organ (Mus musculus [39]): 0.69%
Dose/organ (Mus musculus [40]): 1.49%
Dose/organ (Mus musculus [41]): 4.16%
Dose/organ (Mus musculus [42]): 1.5%
Dose/organ (Mus musculus [43]): 0.91%
Dose/organ (Mus musculus [44]): 1.59%
pKi [1]: < 5.70
Dose/organ (Mus musculus [45]): 5.79%
Dose/organ (Mus musculus [46]): 0.22%

O=C(O)c1cc(/N=N/c2ccc(-c3ccc(/N=N/c4ccc(O)c(C(=O)O)c4)cc3)cc2)ccc1O [CHRYSAMINE G]
pKi [47]: < 5.70
pKi [48]: 9.40
pKi [49]: < 6.00
pKi [1]: 9.85
